In ChEMBL document CHEMBL4152378, “Discovery of a Branched Peptide That Recognizes the Rev Response Element (RRE) RNA and Blocks HIV-1 Replication” (J Med Chem, 2018):
Residues, ends and D or L forms follow the SMILES beside them. *: point of attachment. X1 = N[C@@H](CCCCNC(=O)c1cnccn1)C(=O)N[C@@H](CCCCNC(=O)c1cnccn1)C(=O)N[C@@H](CCCCNC(=O)c1cnccn1)C(=O)*; Pyrazinecarbonyl = O=C(c1cnccn1)*

assay: Binding affinity to HIV1 rev response element 2B RNA by 2-AP based displacement assay; parameters: species or system Human immunodeficiency virus 1
How it was run: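 2-AP-labeled RRE IIB (0.1 μM) refolded at 95 °C 3 min, snap-cooled; titrated with peptide 0–20 μM in 10 mM potassium phosphate, 100 mM KCl, 1 mM MgCl2, 20 mM NaCl, pH 7.0; excitation 310 nm, emission decrease at 372 nm; Kd from Hill fit; at least duplicate, SD. Competition lines include 10-fold excess unlabeled RNA/DNA competitor.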

SMILES | Kd [µM]
NC(=O)[C@H](Cc1ccc(O)cc1)NC(=O)[C@H]1C[C@@H](N)CN1C(=O)CN(CCNC(=O)[C@H](CCCCNC(=O)c1cnccn1)NC(=O)[C@H](CCCCNC(=O)[C@H](Cc1cccc2ccccc12)NC(=O)[C@H](CCCCNC(=O)c1ccc(B(O)O)cc1)NC(=O)[C@H]1C[C@@H](N)CN1)NC(=O)[C@H](Cc1cccc2ccccc12)NC(=O)[C@H](CCCCNC(=O)c1ccc(B(O)O)cc1)NC(=O)[C@H]1C[C@@H](N)CN1)C(=O)Cn1cnc2c(=O)[nH]c(N)nc21 | 3.18
N=C(N)N[C@@H]1C[C@H](C(=O)N[C@@H](Cc2ccc(O)cc2)C(N)=O)N(C(=O)[C@H](Cc2cccc3ccccc23)NC(=O)[C@H](CCCCNC(=O)c2cnccn2)NC(=O)[C@H](CCCCNC(=O)[C@H](Cc2cccc3ccccc23)NC(=O)[C@H](CCCCNC(=O)c2ccc(B3OC(=O)c4cc(O)ccc4O3)cc2)NC(=O)[C@H]2C[C@@H](NC(=N)N)CN2)NC(=O)[C@H](Cc2cccc3ccccc23)NC(=O)[C@H](CCCCNC(=O)c2ccc(B3OC(=O)c4cc(O)ccc4O3)cc2)NC(=O)[C@H]2C[C@@H](NC(=N)N)CN2)C1 | 4.96
N=C(N)N[C@H]1CN[C@@H](C(=O)N2C[C@H](N)C[C@@H]2C(=O)N[C@@H](Cc2cccc3ccccc23)C(=O)NCCCC[C@H](NC(=O)[C@H](Cc2cccc3ccccc23)NC(=O)[C@H]2C[C@@H](N)CN2C(=O)[C@H]2C[C@@H](NC(=N)N)CN2)C(=O)NCCN(CC(=O)NCCN(CC(=O)N[C@@H](Cc2cccc3ccccc23)C(=O)N[C@@H](Cc2ccc(O)cc2)C(N)=O)C(=O)Cn2cnc3c(=O)[nH]c(N)nc32)C(=O)Cn2cnc3c(=O)[nH]c(N)nc32)C1 | 0.66
NC(=O)[C@H](Cc1ccc(O)cc1)NC(=O)[C@H](CCCCNC(=O)c1cnccn1)NC(=O)[C@H](CCCCNC(=O)c1cnccn1)NC(=O)[C@H](CCCCNC(=O)c1cnccn1)NC(=O)[C@H](CCCCNC(=O)[C@H](CCCCNC(=O)c1cnccn1)NC(=O)[C@H](CCCCNC(=O)c1cnccn1)NC(=O)[C@@H](N)CCCCNC(=O)c1cnccn1)NC(=O)[C@H](CCCCNC(=O)c1cnccn1)NC(=O)[C@H](CCCCNC(=O)c1cnccn1)NC(=O)[C@@H](N)CCCCNC(=O)c1cnccn1 (H-K(Pyrazinecarbonyl)K(Pyrazinecarbonyl)K(Pyrazinecarbonyl)K(X1)K(Pyrazinecarbonyl)K(Pyrazinecarbonyl)K(Pyrazinecarbonyl)Y-NH2) | > 10
N=C(N)N[C@@H]1C[C@H](C(=O)N2C[C@H](N)C[C@@H]2C(=O)N[C@@H](Cc2ccc(O)cc2)C(N)=O)N(C(=O)[C@H]2C[C@@H](N)CN2C(=O)[C@H](CCCCNC(=O)[C@H]2C[C@@H](N)CN2C(=O)[C@H]2C[C@@H](NC(=N)N)CN2C(=O)[C@H]2C[C@@H](N)CN2)NC(=O)[C@H]2C[C@@H](N)CN2C(=O)[C@H]2C[C@@H](NC(=N)N)CN2C(=O)[C@H]2C[C@@H](N)CN2)C1 | 0.72
N=C(N)N[C@H]1CN[C@@H](C(=O)N2C[C@H](N)C[C@@H]2C(=O)NCCN(CC(=O)NCCCC[C@H](NC(=O)CN(CCNC(=O)[C@H]2C[C@@H](N)CN2C(=O)[C@H]2C[C@@H](NC(=N)N)CN2)C(=O)Cn2cnc3c(=O)[nH]c(N)nc32)C(=O)NCCN(CC(=O)N[C@@H](CCCCNC(=O)c2ccc(B3OC(=O)c4cc(O)ccc4O3)cc2)C(=O)N[C@@H](CCCCNC(=O)c2cnccn2)C(=O)N[C@@H](Cc2ccc(O)cc2)C(N)=O)C(=O)Cn2cnc3c(=O)[nH]c(N)nc32)C(=O)Cn2cnc3c(=O)[nH]c(N)nc32)C1 | 1.18
N=C(N)N[C@H]1CN[C@@H](C(=O)N[C@@H](CCCCNC(=O)c2ccc(B3OC(=O)c4cc(O)ccc4O3)cc2)C(=O)N[C@@H](CCCCNC(=O)c2ccc(B3OC(=O)c4cc(O)ccc4O3)cc2)C(=O)NCCCC[C@H](NC(=O)[C@H](CCCCNC(=O)c2ccc(B3OC(=O)c4cc(O)ccc4O3)cc2)NC(=O)[C@H](CCCCNC(=O)c2ccc(B3OC(=O)c4cc(O)ccc4O3)cc2)NC(=O)[C@H]2C[C@@H](NC(=N)N)CN2)C(=O)N[C@@H](CCCCNC(=O)c2ccc(B3OC(=O)c4cc(O)ccc4O3)cc2)C(=O)N[C@@H](CCCCNC(=O)c2cnccn2)C(=O)N[C@@H](Cc2cccc3ccccc23)C(=O)N[C@@H](Cc2ccc(O)cc2)C(N)=O)C1 | > 10

Next, values leading:

Kd [µM] | SMILES
1.76 | N=C(N)N[C@H]1CN[C@@H](C(=O)N2C[C@H](N)C[C@@H]2C(=O)N2C[C@H](N)C[C@@H]2C(=O)NCCCC[C@H](NC(=O)[C@H]2C[C@@H](N)CN2C(=O)[C@H]2C[C@@H](N)CN2C(=O)[C@H]2C[C@@H](NC(=N)N)CN2)C(=O)NCCN(CC(=O)NCCN(CC(=O)N2C[C@H](N)C[C@@H]2C(=O)N[C@@H](Cc2ccc(O)cc2)C(N)=O)C(=O)Cn2cnc3c(=O)[nH]c(N)nc32)C(=O)Cn2cnc3c(=O)[nH]c(N)nc32)C1
1.11 | N=C(N)N[C@@H]1C[C@H](C(=O)N2C[C@H](N)C[C@@H]2C(=O)N[C@@H](Cc2ccc(O)cc2)C(N)=O)N(C(=O)CN(CCNC(=O)[C@H](CCCCNC(=O)[C@H]2C[C@@H](NC(=N)N)CN2C(=O)[C@H]2C[C@@H](N)CN2C(=O)[C@@H](N)CCCCNC(=O)c2cnccn2)NC(=O)[C@H]2C[C@@H](NC(=N)N)CN2C(=O)[C@H]2C[C@@H](N)CN2C(=O)[C@@H](N)CCCCNC(=O)c2cnccn2)C(=O)Cn2cnc3c(=O)[nH]c(N)nc32)C1
1.02 | N=C(N)N[C@H]1CN[C@@H](C(=O)N2C[C@H](N)C[C@@H]2C(=O)N2C[C@H](N)C[C@@H]2C(=O)NCCCC[C@H](NC(=O)[C@H]2C[C@@H](N)CN2C(=O)[C@H]2C[C@@H](N)CN2C(=O)[C@H]2C[C@@H](NC(=N)N)CN2)C(=O)N[C@@H](CCCCNC(=O)c2cnccn2)C(=O)NCCN(CC(=O)N2C[C@H](N)C[C@@H]2C(=O)N[C@@H](Cc2ccc(O)cc2)C(N)=O)C(=O)Cn2cnc3c(=O)[nH]c(N)nc32)C1
1.32 | N=C(N)N[C@@H]1C[C@H](C(=O)N[C@@H](CCCCNC(=O)c2cnccn2)C(=O)N2C[C@H](N)C[C@@H]2C(=O)N[C@@H](Cc2ccc(O)cc2)C(N)=O)N(C(=O)[C@H](CCCCNC(=O)[C@H]2C[C@@H](N)CN2C(=O)[C@H]2C[C@@H](N)CN2C(=O)[C@H]2C[C@@H](NC(=N)N)CN2)NC(=O)[C@H]2C[C@@H](N)CN2C(=O)[C@H]2C[C@@H](N)CN2C(=O)[C@H]2C[C@@H](NC(=N)N)CN2)C1
1.3 | N=C(N)N[C@@H]1C[C@H](C(=O)N2C[C@H](NC(=N)N)C[C@@H]2C(=O)N[C@@H](CCCCNC(=O)c2cnccn2)C(=O)N[C@@H](Cc2ccc(O)cc2)C(N)=O)N(C(=O)[C@H](CCCCNC(=O)[C@H](CCCCNC(=O)c2cnccn2)NC(=O)[C@H]2C[C@@H](N)CN2C(=O)[C@H]2C[C@@H](NC(=N)N)CN2)NC(=O)[C@H](CCCCNC(=O)c2cnccn2)NC(=O)[C@H]2C[C@@H](N)CN2C(=O)[C@H]2C[C@@H](NC(=N)N)CN2)C1
2.98 | N=C(N)N[C@H]1CN[C@@H](C(=O)N2C[C@H](N)C[C@@H]2C(=O)N2C[C@H](N)C[C@@H]2C(=O)NCCCC[C@H](NC(=O)[C@H]2C[C@@H](N)CN2C(=O)[C@H]2C[C@@H](N)CN2C(=O)[C@H]2C[C@@H](NC(=N)N)CN2)C(=O)N[C@@H](CCCCNC(=O)c2cnccn2)C(=O)N[C@@H](Cc2cccc3ccccc23)C(=O)N2C[C@H](N)C[C@@H]2C(=O)N[C@@H](Cc2ccc(O)cc2)C(N)=O)C1
4.46 | N=C(N)N[C@@H]1C[C@H](C(=O)N[C@@H](Cc2ccc(O)cc2)C(N)=O)N(C(=O)[C@H](CCCCNC(=O)c2ccc(B(O)O)cc2)NC(=O)[C@H](CCCCNC(=O)c2ccc(B(O)O)cc2)NC(=O)[C@H](CCCCNC(=O)[C@H]2C[C@@H](N)CN2C(=O)[C@H]2C[C@@H](N)CN2C(=O)[C@H]2C[C@@H](NC(=N)N)CN2)NC(=O)[C@H]2C[C@@H](N)CN2C(=O)[C@H]2C[C@@H](N)CN2C(=O)[C@H]2C[C@@H](NC(=N)N)CN2)C1
